Series [1] has as its system methicillin-resistant Staphylococcus epidermidis (MRSE). The experiment in a line: Antimicrobial susceptibility. In kind it is cell-based. As to conditions: for MIC^2: MRSE isolate from sample 2 of periprosthetic fluid at diagnosis; for MIC: Staphylococcus epidermidis, MRSE; for MIC^1: MRSE isolate from sample 1 of periprosthetic fluid at diagnosis. The gist of the method: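 Two MRSE isolates, each recovered from a separate sample of periprosthetic fluid taken by sterile drainage at diagnosis. A susceptibility profile was recorded for each isolate.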

Another series concerns Gram-positive infections. The following applies: 30 of 32 patients who received at least two doses of oritavancin; cited from earlier work.
For series [2], the system named is shoulder PJI caused by methicillin-resistant Staphylococcus epidermidis (MRSE). As to the kind of experiment: Clinical course of shoulder prosthetic joint infection under oritavancin. It counts as in vivo, human (patient). As to conditions: ten sequential doses of 1200 mg over 28 weeks; single patient.

By MIC is commonly meant the lowest concentration that inhibits growth of the organism.

Values after ≈ are worked out from the molar mass of the structure shown. Where two headings read alike, the source gives them in different places.

As for Daptomicin, the “MIC^2” value in series [1] amounted to 0.25 µg/mL. As to `CC(=O)O[C@H]1C[C@@]2(C)[C@@H](C[C@@H](O)[C@H]3[C@@]4(C)CC[C@@H](O)[C@@H](C)[C@@H]4CC[C@@]32C)/C1=C(\CCC=C(C)C)C(=O)O` [Fusidic Acid], the results for the MIC in series [1] (read-out: MIC^1) and in series [1] (read-out: MIC^2) were greater than 8 µg/mL and 16 µg/mL (≈ 31 µM), respectively. On the same counts, the results for `CNC(C)C1CCC(N)C(OC2C(N)CC(N)C(OC3OCC(C)(O)C(NC)C3O)C2O)O1` (centres unmarked) [Gentamicin] are no more than 1 µg/mL and no more than 0.5 µg/mL. For `CC(=O)NC[C@H]1CN(c2ccc(N3CCOCC3)c(F)c2)C(=O)O1` [Linezolid], in that order: 1 µg/mL (≈ 2.96 µM) and 2 µg/mL (≈ 5.93 µM). Regarding `COc1c(N2C[C@@H]3CCCN[C@@H]3C2)c(F)cc2c(=O)c(C(=O)O)cn(C3CC3)c12` [Moxifloxacin], the MIC in series [1] (read-out: MIC^1) is greater than 1 µg/mL. In the case of Vancomicin, in series [1], the “MIC^1” value was 2 µg/mL and the “MIC^2” value is no more than 0.5 µg/mL. For `Cc1onc(-c2ccccc2)c1C(=O)N[C@@H]1C(=O)N2[C@@H]1SC(C)(C)[C@@H]2C(=O)O` [Oxacillin], the MIC in series [1] (read-out: MIC^1) and in series [1] (read-out: MIC^2) was greater than 2 µg/mL throughout. With `CC1(C)S[C@@H]2[C@H](NC(=O)[C@H](N)c3ccccc3)C(=O)N2[C@H]1C(=O)O` [Ampicillin], the MIC in series [1] (read-out: MIC^1) was greater than 2 µg/mL. Take `CN(C)c1cc(NC(=O)CNC(C)(C)C)c(O)c2c1C[C@H]1C[C@H]3[C@H](N(C)C)C(O)=C(C(N)=O)C(=O)[C@@]3(O)C(O)=C1C2=O` [Tigeciclin]: in series [1], the “MIC^1” value was no more than 0.25 µg/mL and the “MIC^2” value turned out to be 0.25 µg/mL (≈ 0.427 µM). Regarding `CN[C@H](CC(C)C)C(=O)N[C@H]1C(=O)N[C@@H](CC(N)=O)C(=O)N[C@H]2C(=O)N[C@H]3C(=O)N[C@H](C(=O)N[C@H](C(=O)O)c4cc(O)cc(O)c4-c4cc3ccc4O)[C@H](O[C@H]3C[C@](C)(N)[C@@H](O)[C@H](C)O3)c3ccc(c(Cl)c3)Oc3cc2cc(c3O[C@@H]2O[C@H](CO)[C@@H](O)[C@H](O)[C@H]2O[C@H]2C[C@](C)(NCc3ccc(-c4ccc(Cl)cc4)cc3)[C@@H](O)[C@H](C)O2)Oc2ccc(cc2Cl)[C@H]1O` [Oritavancin], in the series with Gram-positive infections, the clinical success is reported as 93.8%. Further, the side effects result in series [2] is listed as “no side effects reported”. Regarding Teicoplanin, the “MIC^1” value in series [1] was less than 2 µg/mL. On to `CN(C)[C@@H]1C(O)=C(C(N)=O)C(=O)[C@@]2(O)C(O)=C3C(=O)c4c(O)cccc4[C@@](C)(O)[C@H]3C[C@@H]12` [Tetraciclin], for which, in series [1], the “MIC^1” value is 1 µg/mL (≈ 2.25 µM) and the “MIC^2” value is 2 µg/mL (≈ 4.5 µM). In the case of `CCC[C@@H]1C[C@@H](C(=O)N[C@@H]([C@H]2O[C@H](SC)[C@H](O)[C@@H](O)[C@H]2O)[C@H](C)Cl)N(C)C1` [Clindamicin], the MIC in series [1] (read-out: MIC^1) is no more than 0.25 µg/mL; in series [1] (read-out: MIC^2) it was 0.25 µg/mL (≈ 0.588 µM). On the same counts, the results for `O=C(O)c1cn(C2CC2)c2cc(N3CCNCC3)c(F)cc2c1=O` [Ciprofloxacin] are greater than 4 µg/mL and greater than 4 µg/mL. On the same counts, the results for `CO[C@H]1/C=C/O[C@@]2(C)Oc3c(C)c(O)c4c(O)c(c(/C=N/N5CCN(C)CC5)c(O)c4c3C2=O)NC(=O)/C(C)=C\C=C\[C@H](C)[C@H](O)[C@@H](C)[C@@H](O)[C@@H](C)[C@H](OC(C)=O)[C@@H]1C` [Rifampin] are greater than 1 µg/mL and greater than 2 µg/mL. For `CC[C@H]1OC(=O)[C@H](C)[C@@H](O[C@H]2C[C@@](C)(OC)[C@@H](O)[C@H](C)O2)[C@H](C)[C@@H](O[C@@H]2O[C@H](C)C[C@H](N(C)C)[C@H]2O)[C@](C)(O)C[C@@H](C)C(=O)[C@H](C)[C@@H](O)[C@]1(C)O` [Eritromicin], in series [1], the “MIC^1” value was no more than 0.25 µg/mL and the “MIC^2” value turned out to be 1 µg/mL (≈ 1.36 µM). As for `C[C@@H]1O[C@@H]1P(=O)(O)O` [Fosfomicin c/G6P, Fosfomicin], in series [1], the “MIC^1” value was no more than 16 µg/mL.

The values above are taken from article PMC11584596 (IDCases, 2024).
